Screening data (PubChem)
KCNQ1 block: human KCNQ1 channel inhibition | B-score at 10 µM | 310,000 tested, 1.3% active | CHO-K1 KCNQ1, FluxOR thallium flux fluorescence; hits give high values | AID 2642 | P51787;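 active means compounds whose thallium flux B-score, printed positive for inhibition, exceeds three library SD while starting fluorescence stays within three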;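 further: channel opened by potassium depolarization with thallium stimulus after 20 min compound exposure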
KCNK3 inh: human KCNK3 channel inhibition, primary screen | O14649 | B-score at 10 µM | CHO-KCNK3 thallium flux, FluxOR fluorescence; hits give low values | AID 602410 | 340,000 tested, 0.84% active;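 active means B-score under library mean minus 4 SD, starting fluorescence ratio at most library mean plus 5 SD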;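 further: more negative B-score means stronger inhibition of thallium flux through KCNK3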
hERG rescue: shields human hERG channel from block by proarrhythmic agents; CHO-hERG, FluxOR thallium flux, dofetilide IC70 present; activation (rescue from dofetilide block), less the hit threshold, % at 10 µM; 310,000 tested, 0.51% active; AID 1511;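 active means activation above the mean of controls blocked by dofetilide plus 5 SD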;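 further: thallium influx through hERG after potassium depolarization seen as dye fluorescence rise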
KCNQ1 act: potentiators or activators of human KCNQ1 potassium channel | P51787 | CHO-K1 KCNQ1, thallium flux FluxOR fluorescence; hits give high values | B-score at 10 µM | 310,000 tested, 0.35% active | AID 2648;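 active means fluorescence ratio B-score, a plate-corrected score, at least three library SD, with initial intensity B-score within 5 SD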
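Test system: CHO-K1 cells stably expressing KCNQ1 / Medium: assay buffer / Also added: depolarizing K+/Tl+ stimulus, K2SO4 and Tl2SO4 each 12.5 mM in 5x stock / Incubation: 90 min dye loading and 20 min compound exposure, both at room temperature / Signal: thallium influx via FluxOR fluorescence, kinetic imaging / Evaluation: B score of baseline-normalized fluorescence ratio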
Kir21 block: inhibitors of mouse Kir2.1 inward-rectifier potassium channel. 310,000 tested, 0.85% active. P35561. B-score at 10 µM. HEK293-Kir2.1, FluxOR thallium flux fluorescence; hits give low values;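 active means fluorescence ratio B-score at or below minus 3 SD of library scores, with starting-brightness B-score within 2 SD, cut at about -4.2 in these data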;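 further: channel flux triggered by added potassium and thallium sulfate stimulus; B-score of peak minus minimum fluorescence over baseline after thallium stimulus; more negative B-score means stronger Kir2.1 block with less thallium influx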
Target sequence (P35561 whole entry, looked up): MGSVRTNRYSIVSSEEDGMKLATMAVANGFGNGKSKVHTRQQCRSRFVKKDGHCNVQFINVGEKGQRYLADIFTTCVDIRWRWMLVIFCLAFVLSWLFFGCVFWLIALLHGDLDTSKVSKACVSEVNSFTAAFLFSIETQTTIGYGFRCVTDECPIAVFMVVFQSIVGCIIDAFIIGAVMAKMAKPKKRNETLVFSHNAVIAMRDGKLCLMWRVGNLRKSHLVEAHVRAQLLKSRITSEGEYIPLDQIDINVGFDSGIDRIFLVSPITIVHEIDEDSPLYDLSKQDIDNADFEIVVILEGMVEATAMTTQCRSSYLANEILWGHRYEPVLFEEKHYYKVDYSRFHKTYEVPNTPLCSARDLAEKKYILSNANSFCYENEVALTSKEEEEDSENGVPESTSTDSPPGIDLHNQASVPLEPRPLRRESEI
KCNK9 inh: blocks the human KCNK9 two-pore domain potassium channel. Q9NPC2. HEK293 KCNK9, FluxOR thallium flux fluorescence; hits give low values. B-score at 10 µM. 310,000 tested, 1.2% active. AID 488922;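 active means ratio B-score over 3 SD below the library mean, with starting fluorescence within 5 SD of its mean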;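 further: negative B-score means less thallium flux so channel inhibition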
KCNQ1 inh valid: reconfirmed blocker of the human KCNQ1 potassium channel | shares compounds with KCNQ1 block | KCNQ1 cell line, FluxOR thallium flux fluorescence | inhibition, % at 10 µM | 1,600 tested, 93% active | AID 588353;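 active means primary screen active, with duplicate mean exceeding buffer control mean plus 3 SD of buffer wells, cut at about 28% in these data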;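 further: 0% = buffer control ratio and 100% = XE991 inhibitor control ratio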
CHO Tl flux: KCNQ1 inhibitor counter-screen hit in parental CHO cells; shares compounds with KCNQ1 block; parental CHO-K1, FluxOR thallium flux fluorescence ratio; hits give low values; zero means no signal rise above baseline; fluorescence ratio (Tl flux) at 10 µM; 1,600 tested, 21% active; AID 588366;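 active means mean of duplicate thallium-flux fluorescence ratios in parental host cells more than 5 SD below the buffer control mean, cut at about 0.38 in these data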;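 further: ratio is peak minus minimum fluorescence divided by baseline fluorescence; actives read low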
KCNQ1 ephys val: confirmation of human KCNQ1 potassium channel inhibitors by electrophysiology | shares compounds with KCNQ1 block | KCNQ1-CHO cells, automated patch clamp current | calls only at 10 µM | 490 tested, 20% active;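 active means KCNQ1 current drop exceeding 3 SD of negative control wells, seen in both duplicate runs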;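 further: steady state current during a 2 s step from -80 to +40 mV; negative values mean current inhibition and positive values mean potentiation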
KCNQ2 spec: KCNQ1 inhibitor that also blocks rat KCNQ2 channel | shares compounds with KCNQ1 block | KCNQ2 cells, FluxOR thallium flux fluorescence | inhibition, % at 10 µM | 1,600 tested, 71% active;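 active means mean percent inhibition of the KCNQ2 thallium signal more than 5 SD above the buffer-only control wells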;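 further: KCNQ2 expressed in CHO cells; 0% = buffer control wells and 100% = XE-991 inhibitor control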
KCNQ1 KCNE1 spec: selectivity of KCNQ1 inhibitors: inhibition of human KCNQ1/KCNE1 channel. shares compounds with KCNQ1 block. KCNQ1/KCNE1 cells, FluxOR thallium flux fluorescence. inhibition, % at 10 µM. 1,600 tested, 77% active. AID 652147;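 active means mean percent inhibition of duplicate wells above the buffer-only control mean plus 3 SD of those controls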;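 further: 0% = buffer only wells and 100% = XE-991 inhibitor control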
An asterisk follows results filed as active; i = inactive; . = no result shown; + = active, no number. Shown are actives, neighbours in structure and some others; about 3.7% of the full set was active somewhere.

SMILES | KCNQ1 block | KCNK3 inh | hERG rescue | KCNQ1 act | Kir21 block | KCNK9 inh | KCNQ1 inh valid | CHO Tl flux | KCNQ2 spec | KCNQ1 KCNE1 spec | others
Cc1[nH]n(-c2ccccc2)c(=O)c1N=Nc1c(O)cc(S(=O)(=O)N(C)C)c2ccccc12 | 10* | i | -24 | i | -0.42 | i | 124* | 0.47 | 72%* | i | KCNQ1 ephys val=i
CC(C)c1ccc(NC(=O)c2cc(S(=O)(=O)NCC3COc4ccccc4O3)ccc2F)cc1 (stereo unspecified) | 7* | i | -6 | i | 0.33 | i | 95* | 0.47 | 116%* | 159%* | KCNQ1 ephys val=i
Cc1[nH]c2ccccc2c1C(=O)COc1ccccc1 | 7* | i | -12 | i | -2.8 | i | 0 | 0.48 | 63%* | 40%*
COC(=O)/C(=C\Nc1cccc(Cl)c1C)c1ncc(C(F)(F)F)cc1Cl | i | i | -11 | i | -1 | i | . | . | . | .
Cc1cccc2c1Sc1ccc(Cl)cc1CC2N1CCNCC1 (stereo unspecified) | 9* | -12* | -21 | i | -4.2 | i | 123* | 0.3* | 116%* | 166%*
CCOC(=O)C1=CN(Cc2cccc(F)c2)S(=O)(=O)N(C)C1CCc1ccccc1 (stereo unspecified) | . | i | . | . | . | . | . | . | . | .
CCC/C(O)=C1\C(=O)CC(C)(C)CC1=NCc1ccccc1 | i | i | -11 | i | -0.93 | i | . | . | . | .
O=C(NCCc1ccco1)c1cc(COc2cccc(C(F)(F)F)c2)on1 | i | i | -11 | i | 0.01 | i | . | . | . | .
O=C(CN1C(=O)c2ccc([N+](=O)[O-])cc2C1=O)NCCC1=CCCCC1 | i | i | -10 | i | 0.55 | i | . | . | . | .
CCN(CC)CC(=O)Nc1sc(C)cc1C(=O)c1ccc(C)cc1 | 7* | i | -5 | i | -1.2 | i | 118* | 0.38 | 91%* | 154%* | KCNQ1 ephys val=i
CC(C)N1CCC2(CC1)N=C(c1ccc3c(c1)OCO3)CC(c1cc(Cl)ccc1O)N2 (stereo unspecified) | 10* | i | -13 | i | -2.1 | i | 50* | 0.41 | 106%* | 38%*
Cc1[nH]c(=O)[nH]c(=O)c1S(=O)(=O)Nc1ccc(F)cc1F | i | i | -4 | i | 0.98 | i | . | . | . | .
CCCCNC(=S)Nc1ccc(C(F)(F)F)cc1 | 8* | i | -8 | i | -0.36 | i | 32* | 0.57 | i | i
NC(=O)CSc1nc(C23CC4CC(CC(C4)C2)C3)nc2ccccc12 | 6* | i | -17 | i | -1.4 | i | 91* | 0.39 | i | 94%* | KCNQ1 ephys val=i
O=C(NC1CCCCCC1)c1c2c(nc3ccccc13)CCN(Cc1ccccc1)C2 | i | i | -11 | i | -0.23 | i | . | . | . | .
COC(=O)c1ccc(NC(=O)c2ccc(NC(=O)c3ccco3)cc2)cc1 | 6* | i | -4 | i | -0.31 | i | 0 | 0.51 | i | 55%*
CC1CCN(C(=O)Cn2nnc(-c3ccc(C(C)C)cc3)n2)CC1 | i | i | -7 | i | 0.73 | i | . | . | . | .
Cc1nc2cc(-c3cccc(F)c3)nn2c(C)c1CCC(=O)NC(C)CCc1ccco1 (stereo unspecified) | i | i | -4 | i | 2.3 | i | . | . | . | .
COc1ccccc1-c1ccc(SCc2cccc(C)c2)nn1 | 11* | i | -25 | i | -2.2 | i | 0 | 0.49 | 60%* | i
O=C(c1ccc(-c2ccccc2Cl)o1)N1CCN(c2ccccc2O)CC1 | 8* | i | -20 | i | -0.06 | i | + | 0.39 | i | i | KCNQ1 ephys val=i
Cc1ccc(CN2CC(C(=O)N(C)CC(=O)Nc3cccc(F)c3)CC2=O)cc1 (stereo unspecified) | i | i | -9 | i | -0.04 | i | . | . | . | .
Cc1ccc(N2CCN(C(=S)c3ccc(-c4ccccc4[N+](=O)[O-])o3)CC2)cc1 | i | i | -3 | i | -0.42 | i | . | . | . | .
CCOc1ccc(Nc2nc(NCC3CCCO3)c3ccccc3n2)cc1 (stereo unspecified) | 11* | i | -30 | i | -7.1* | i | 134* | 0.39 | 81%* | 132%* | KCNQ1 ephys val=i
O=C(c1cccc(N2C(=O)C3C4C=CC(C4)C3C2=O)c1)N1CCCc2ccccc21 (stereo unspecified) | 10* | i | -4 | i | -0.56 | i | 0 | 0.48 | i | 46%*
O=C(NCc1ccccc1)c1cccc(COc2cccc(Cl)c2)c1 | 8* | -11* | -20 | i | 0.86 | i | 126* | 0.35* | 95%* | 156%*
SMILES | KCNQ1 block | KCNK3 inh | hERG rescue | KCNQ1 act | Kir21 block | KCNK9 inh | KCNQ1 inh valid | CHO Tl flux | KCNQ2 spec | KCNQ1 KCNE1 spec | others
Cc1ccc(S(=O)(=O)N2CCN(C(=O)c3c(-c4ccccc4)noc3C)CC2)cc1 | i | i | -5 | i | 0.57 | i | . | . | . | .
CCOc1ccc(NC(=S)Nc2ccc(OC(F)(F)F)cc2)cc1 | 7* | i | -3 | i | 0.42 | i | 0 | 0.55 | i | i
CSCc1cc(N(C)c2ccccc2)nc(-c2ccccc2)n1 | 7* | i | -6 | i | -1.1 | i | 91* | 0.44 | 91%* | 98%* | KCNQ1 ephys val=i
COc1ccc(C(F)(F)F)cc1N/C=C\c1nnnn1-c1ccccc1 | 9* | i | -15 | i | -0.42 | i | 98* | 0.42 | 64%* | 79%* | KCNQ1 ephys val=i
Cc1ccc(NC(=S)Nc2ccc(Br)cc2)cc1 | 7* | i | -4 | i | -0.39 | i | 48* | 0.5 | i | i
CN1C(=O)C(=O)/C(=C(/O)c2ccc(Br)cc2)C1c1ccc(F)cc1 (stereo unspecified) | i | i | -16 | i | 2.4 | i | . | . | . | .
COCCNc1ccc([N+](=O)[O-])cc1C(=O)NC1CCCc2ccccc21 (stereo unspecified) | i | i | -7 | i | -0.45 | i | . | . | . | .
Cc1nn(C)c(Nc2ccc(Br)cc2)c1Br | 6* | i | -11 | i | 0.5 | i | 88* | 0.55 | i | 44%* | KCNQ1 ephys val=i
